PP5 inh – blocks human protein phosphatase 5 activity; purified PP5c, OMFP substrate fluorescence; AID 1987; inhibition, % at 6.7 µM; P53041; 320,000 compounds, 0.18% hits;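 active means inhibition above the campaign's mean inhibition across all tested compounds plus 3 SD, cut at about 9.5% in these data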;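 further: 0% = DMSO only and 100% = 100 µM cantharidin control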
GSTO1 counter – blocks human GSTO1 in RBBP9 counter-screen; P78417; recombinant GSTO1, activity-based probe fluorescence polarization; inhibition, % at 5.96 µM; 300,000 compounds, 1.1% hits; AID 1974;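 active means inhibition above the campaign mean inhibition plus 3 SD, cut at about 35% in these data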;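 further: 0% = GSTO1-1 with DMSO and 100% = wells lacking GSTO1-1 enzyme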
PAD4 FP inh – blocks human protein arginine deiminase 4; recombinant PAD4, RCA probe fluorescence polarization; AID 485272; inhibition, % at 6.36 µM; Q9UM07; 330,000 compounds, 0.41% hits;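 active means percent inhibition above a cutoff equal to the mean of all tested compounds plus 3 SD, cut at about 15% in these data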;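 further: 0% = PAD4 with RCA probe and DMSO and 100% = probe without PAD4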
UCH37 DUB inh – human UCH37 deubiquitinating enzyme inhibition | Q9Y5K5 | purified proteasome/UCH37, Ub-AMC cleavage fluorescence | inhibition, % (no concentration beside the values) | 330,000 compounds, 0.33% hits;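 active means mean inhibition over replicate wells above about 20%, limit read from the data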;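 further: 0% = compound-free wells with enzyme and 100% = wells lacking proteasome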
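Material: human UCH37 enzyme supplied as purified proteasome complex / Amount: 0.15 nM proteasome as dispensed / Buffer or medium: pH 7.4 Tris-HCl (50 mM) with ovalbumin, ATP-MgCl2, DTT / Times: preincubation 30 min, reaction 25 min, room temperature / Technique: AMC fluorescence from Ub-AMC cleavage, excitation 355 nm, emission 460 nm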
Fh CTSL1 inh – counter-screen for PFM18AAP inhibitors: inhibitors of F. hepatica cathepsin L1; inhibition, % at 5.96 µM; recombinant F. hepatica cathepsin L1, Z-Leu-Arg-MCA fluorescence; 300,000 compounds, 0.49% hits; AID 1906;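 active means inhibition above the mean of all tested compounds plus 3 SD, set per screening campaign, cut at about 17% in these data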;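 further: 0% = plate median of test compound wells and 100% = 1 µM Z-Phe-Ala-diazomethylketone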
Apaf-1 inh – human Apaf-1 inhibition; O14727; reconstituted apoptosome caspase-3 activity, DEVD-Rh110 fluorescence; inhibition, % at 20 µM; 330,000 compounds, 0.71% hits; active means inhibition of at least 40% at 20 µM;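 further: plate controls were DMSO wells for no effect and DEVD-CHO caspase inhibitor wells for full effect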
Target sequence (O14727 whole entry, looked up): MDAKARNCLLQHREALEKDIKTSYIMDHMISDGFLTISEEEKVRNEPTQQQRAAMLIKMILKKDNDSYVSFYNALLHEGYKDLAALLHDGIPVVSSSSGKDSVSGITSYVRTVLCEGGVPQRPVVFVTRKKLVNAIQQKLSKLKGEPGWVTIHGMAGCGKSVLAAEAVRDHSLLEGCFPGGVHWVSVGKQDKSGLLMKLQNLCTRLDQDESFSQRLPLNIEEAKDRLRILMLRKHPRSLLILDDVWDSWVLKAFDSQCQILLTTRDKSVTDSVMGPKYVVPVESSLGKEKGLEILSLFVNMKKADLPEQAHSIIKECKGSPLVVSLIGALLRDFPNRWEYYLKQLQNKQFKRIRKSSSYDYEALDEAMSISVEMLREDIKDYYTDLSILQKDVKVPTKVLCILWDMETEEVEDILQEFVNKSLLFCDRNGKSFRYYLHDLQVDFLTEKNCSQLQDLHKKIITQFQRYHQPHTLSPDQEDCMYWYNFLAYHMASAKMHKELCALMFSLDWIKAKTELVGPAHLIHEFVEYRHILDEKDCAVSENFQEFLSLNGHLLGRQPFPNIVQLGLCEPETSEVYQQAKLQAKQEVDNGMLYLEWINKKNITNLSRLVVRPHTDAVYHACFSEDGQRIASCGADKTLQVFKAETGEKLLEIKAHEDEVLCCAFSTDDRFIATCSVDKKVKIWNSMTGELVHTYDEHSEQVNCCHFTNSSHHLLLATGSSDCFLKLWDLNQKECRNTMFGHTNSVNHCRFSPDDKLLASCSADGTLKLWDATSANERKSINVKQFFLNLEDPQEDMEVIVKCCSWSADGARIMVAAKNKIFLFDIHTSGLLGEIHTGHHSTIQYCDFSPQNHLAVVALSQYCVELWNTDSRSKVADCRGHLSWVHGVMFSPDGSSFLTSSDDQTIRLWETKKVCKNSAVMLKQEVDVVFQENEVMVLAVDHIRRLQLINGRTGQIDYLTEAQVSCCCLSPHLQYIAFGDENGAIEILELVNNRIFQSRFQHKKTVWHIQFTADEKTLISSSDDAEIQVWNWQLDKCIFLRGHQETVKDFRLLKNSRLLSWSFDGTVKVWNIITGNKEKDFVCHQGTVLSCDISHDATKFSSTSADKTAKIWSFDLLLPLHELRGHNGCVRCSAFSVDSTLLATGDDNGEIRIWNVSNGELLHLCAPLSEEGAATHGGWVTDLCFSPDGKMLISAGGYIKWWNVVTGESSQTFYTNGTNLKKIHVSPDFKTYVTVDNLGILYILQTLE
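Assay system – apoptosome proteins · Medium – Hepes buffer, pH 7.5 · Also added – cytochrome c with DEVD-Rh110 · Timing – 30 min compound preincubation, 50 min activation, room temperature · Detection – Rh110 fluorescence, excitation 480 nm, emission 540 nm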
Apaf-1 inh conf2 – Apaf-1 inhibition, single-dose confirmed. AID 504614. shares compounds with Apaf-1 inh. reconstituted apoptosome, caspase-3 DEVD-Rh110 fluorescence. 1,800 compounds, 25% hits. inhibition, % at 20 µM;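 active means mean inhibition of at least 40% at 20 µM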;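 further: plate controls were DMSO wells for no effect and DEVD-CHO caspase inhibitor control wells for full effect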
Rh110 interf inh – counter-screen for Apaf-1 inhibitors: fluorescence interference; shares compounds with Apaf-1 inh; Rh110 fluorescence interference, quenched caspase reaction; activation (fluorescence interference), % at 20 µM; 1,800 tested, under 10 active; AID 504615;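 active means signal rise of 40% or more at 20 µM, treated as a fluorescence artifact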
Apaf1 inh interf – Apaf-1 inhibitor counter-screen fluorescence artifact. AID 588538. shares compounds with Apaf-1 inh. IC50, µM. 460 tested, under 10 active. fluorescence interference counterscreen, Apaf-1 assay format; call rule not given here
Numbers without * were called inactive; · = no result shown. Rows were chosen to be rich in hits. Some 2% of all compounds tested hit in one or more screens of this group.

SMILES	PP5 inh	GSTO1 counter	PAD4 FP inh	UCH37 DUB inh	Fh CTSL1 inh	Apaf-1 inh	Apaf-1 inh conf2	Rh110 interf inh	others
Cc1ccccc1-n1c(SCC(=O)NN=Cc2ccccc2OCC(=O)O)nc2ccccc2c1=O	·	·	·	5	·	·	·	·
CC(C)=CCC(C)(C)C=NNC(N)=O	·	·	·	2	·	·	·	·
COc1ccc(-c2nc(-c3ccccc3)nc(N3CCN(C)CC3)c2C#N)cc1	2	-1	5	-2	5	41*	13	4
Cc1ccc(OCC(=O)N(Cc2nnc(-c3ccccc3Cl)o2)C2CC2)cc1C	5	·	-6	0	·	56*	49*	9	Apaf1 inh interf=>100
COc1cc(C=NNC(=O)c2nonc2N)cc(OC)c1OC	·	·	·	9	·	·	·	·
CCOC(=O)c1nn(-c2ccccc2C)c(=O)c2c(N)scc12	0	16	-5	-1	8	47*	12	-15
CC(C)C[C@@H]1CN=C(N)N1C[C@@H]1CCCN1C[C@H](C)N1C[C@@H](Cc2ccccc2)N(CCCC2CCCC2)C1=N	·	·	-6	·	·	55*	5	2
COc1cc2c(cc1OC)C1=C(C#N)CCC(=O)N1CC2	3	-4	-2	5	2	50*	6	5
CCCc1ccc(OCc2ccc(C(=O)O)o2)c(OC)c1	1	-1	-3	4	-1	2	·	·
Cc1ccc(-c2nnc(SCC(=O)CC(=O)Nc3ccccc3)n2C)cc1	2	-1	0	-1	1	8	·	·
CN(C)C=NC(=S)Nc1ccc(Br)cc1F	·	·	·	2	·	·	·	·
CC(C)C[C@@H]1CN=C(N)N1C[C@@H]1CCCN1C[C@@H](C(C)C)N1C[C@@H](Cc2ccccc2)N(CCc2ccc(Cl)c(Cl)c2)C1=N	·	·	2	4	·	63*	10	6
CCOC(=O)c1cc(C(=O)c2cccs2)n2ccc(C(C)=O)cc12	-1	14	5	-5	3	42*	10	4
COc1cccc(NC(=O)Nc2cccc(C(=O)O)c2)c1	-2	-2	0	0	0	-6	·	·
COc1cccc(/C=C2/Sc3ccc(C(=O)NCCN4CCCCCC4)cc3NC2=O)c1	2	-76	-2	1	4	40	32	4
Nc1cccc2nsnc12	1	24	-11	5	-2	68*	14	-5
COc1ccc(S(=O)(=O)N2CCN(c3ccc4nnc(-c5ccc(F)cc5)n4n3)CC2)cc1	3	-1	1	0	0	51*	47*	0	Apaf1 inh interf=>100
CCCCCCCCCCOC(=O)Cn1c(COc2ccc(Cl)cc2)[n+](C)c2ccccc21	6	6	4	·	4	85*	90*	24	Apaf1 inh interf=>100
COc1ccc(OC)c(C2=NOC(C(=O)Nc3ccc4c(c3)OCCO4)C2)c1 (configuration not stated)	4	5	1	-2	-3	42*	5	1
CC(=O)N1CCN(c2ccc(NCc3ccc(-c4cccc(Cl)c4)o3)cc2)CC1	·	·	9	·	·	43*	19	5
CSc1nc(NCc2ccco2)c2sc3nc(C(C)C)c4c(c3c2n1)CC(C)(C)OC4	3	-3	2	-46	-4	20	·	·
COC(=O)C1=C(C)N(Cc2ccccc2)C(=NCCc2ccccn2)N[C@H]1c1cccc(C(F)(F)F)c1	·	·	3	1	·	48*	12	0
CCN(C(=O)c1coc(=O)c(Br)c1)c1ccc2c(c1)OCO2	3	32	2	-99	-1	59*	18	0
O=C(O)c1cccc(Cn2c(Cl)c(C=NNC(=O)c3cccc(O)c3)sc2=O)c1	·	·	·	13	·	·	·	·
Cc1cc(C)c(S(=O)(=O)NCc2ccc3c(c2)cc(C)n3C)c(C)c1	1	-2	3	4	1	44*	3	-1
SMILES	PP5 inh	GSTO1 counter	PAD4 FP inh	UCH37 DUB inh	Fh CTSL1 inh	Apaf-1 inh	Apaf-1 inh conf2	Rh110 interf inh	others
CCc1c(C(=O)NCCc2cccc(C)c2)[nH]c(C)c1C(C)=O	-2	7	-2	·	1	14	·	·
CCCCCCCCCCOC(=O)Cn1c(COc2ccccc2C)[n+](C)c2ccccc21	6	1	0	·	3	81*	83*	25	Apaf1 inh interf=>100
CCCCc1c(C)nn(-c2nnc3c4ccccc4n(CC)c3n2)c1C	1	-4	-6	-3	6	47*	23	10
C#Cc1ccc([C@H]2C=C(C(=O)N3CCOCC3)O[C@@H](OCC)[C@@H]2CCCO)cc1	2	0	-1	0	-2	0	·	·
Oc1cccc(C=NNc2cc(N3CCOCC3)nc(N3CCOCC3)n2)c1	·	·	·	8	·	·	·	·
C(=NNc1nc2ccccc2s1)c1ccccn1	·	·	·	2	·	·	·	·
CCOc1cc(C=NNC(=O)CSc2cccc3cccnc23)ccc1O	·	·	·	-4	·	·	·	·
CCC(=Nn1nnnc1Nc1ccccc1)c1ccccc1	·	·	·	3	·	·	·	·
C#CCOCCOCCOCCNc1nc(N2CCN(C(=O)CCCCCCCCCCNC(=O)[C@@H](CCC(=O)O)n3cc(CCCCCN)nn3)CC2)nc(N2CCN(C(=O)CCCCCCCCCCNC(=O)[C@H]([C@@H](C)CC)n3cc(CCCCCN)nn3)CC2)n1	1	6	3	·	4	61*	37	12
CC(C)c1ccc(/C=N/Nc2cc(N3CCOCC3)nc(N3CCOCC3)n2)cc1	4	0	0	·	-1	62*	46*	11	Apaf1 inh interf=>100
CCOc1ccc(NC(=O)c2c[nH]n3c(=O)cc(C4CCN(C(=O)OC(C)(C)C)CC4)nc23)cc1	4	5	-3	16	5	40*	26	4
CC(C)C(=O)Nc1ccc2nn(-c3ccc(F)cc3)nc2c1	-1	10	-8	-136	3	-95	·	·
CC[C@]12c3[nH]c4ccc(Cl)cc4c3CCN1C(=O)[C@@H](CC(=O)NCC13CC4CC(CC(C4)C1)C3)C[C@@H]2C(=O)N1CCN(C(=O)c2ccco2)CC1	·	·	0	3	·	44*	18	7
CN1CCN(c2cc3c(c4c2[nH]c2ccccc24)C(=O)CC(C)(C)C3)CC1	4	-7	1	-52	2	50*	5	-3
Oc1ccc(C=NNc2cc(N3CCOCC3)nc(N3CCOCC3)n2)cc1	·	·	·	10	·	·	·	·

Bioassay records as filed in PubChem.
